According to ChEMBL document CHEMBL4765236, “Insights into the Antimicrobial Activity and Cytotoxicity of Engineered α-Helical Peptide Amphiphiles” (J Med Chem, 2016):
Activity calls are given as the source filed them. The calls are words filed in the database; no cut-off is given here.

Columns and labels:
[1] = system: Staphylococcus aureus; test: Induction of morphological changes in Staphylococcus aureus ATCC 29213 assessed as membrane alteration at 1 times MIC after 60 mins by TEM analysis; type: functional, organism-based
[2] = system: Escherichia coli; test: Induction of morphological changes in Escherichia coli O157:H7 CICC 21530 assessed as membrane alteration at 1 times MIC after 60 mins by TEM analysis; type: functional, organism-based
[3] = system: Staphylococcus aureus; test: Induction of morphological changes in Staphylococcus aureus ATCC 29213 assessed as membrane damage at 1 times MIC after 60 mins by TEM analysis; type: functional, organism-based
[4] = system: Escherichia coli; test: Induction of morphological changes in Escherichia coli O157:H7 CICC 21530 assessed as membrane damage at 1 times MIC after 60 mins by TEM analysis; type: functional, organism-based
[5] = system: Staphylococcus aureus; test: Induction of morphological changes in Staphylococcus aureus ATCC 29213 assessed as outflow of cytoplasm at 1 times MIC after 60 mins by TEM analysis; type: functional, organism-based
[6] = system: Escherichia coli; test: Induction of morphological changes in Escherichia coli O157:H7 CICC 21530 assessed as outflow of cytoplasm at 1 times MIC after 60 mins by TEM analysis; type: functional, organism-based
[7] = system: RAW264.7; test: Antiinflammatory activity against mouse RAW264.7 cells assessed as inhibition of LPS-induced nitric oxide production at 32 uM measured after 24 hrs by Griess reagent based ELISA; type: functional, cell-based
Procedure, shortened: (§1)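 RAW264.7 cells plated at 1-2 × 10^5 cells/mL and stimulated with 500 ng/mL LPS with or without peptide (0.5-64 µM) for 24 h at 37 °C. Controls were untreated cells and LPS alone. TNF-α in the supernatant measured by ELISA. NO measured by Griess reagent (1% sulfanilamide, 0.1% naphthylethylenediamine, 5% phosphoric acid).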

[8] = system: RAW264.7; test: Antiinflammatory activity against mouse RAW264.7 cells assessed as inhibition of LPS-induced TNF-alpha production at 4 uM measured after 24 hrs by […] ELISA; type: functional, cell-based; procedure, shortened: as §1
[9] = system: HepG2; test: Induction of morphological changes in human HepG2 cells assessed as roughness of cell membrane at 32 uM after 24 hrs by SEM analysis; type: functional, cell-based
[10] = system: HepG2; test: Induction of morphological changes in human HepG2 cells assessed as appearance of crimped boundaries at 32 uM after 24 hrs by SEM analysis; type: functional, cell-based
[11] = system: HepG2; test: Induction of morphological changes in human HepG2 cells assessed as cell disruption at 32 uM after 24 hrs by SEM analysis; type: functional, cell-based
[12] = system: HepG2; test: Induction of morphological changes in human HepG2 cells assessed as shriveled cells at 32 uM after 24 hrs by SEM analysis; type: functional, cell-based
[13] = system: HepG2; test: Induction of apoptosis in human HepG2 cells assessed as nucleus budding at 32 uM incubated for 2 to 4 hrs by DAPI staining based confocal microscopy; type: functional, cell-based; conditions: time 2-4 hrs
Procedure, shortened: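 HepG2 cells treated with 32 µM peptide for 2, 4 or 8 h and stained with DAPI. Nuclear morphology imaged by confocal microscopy, with untreated cells as control.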

[14] = Drug localization in nucleus of human HepG2 cells assessed as fluorescent signal in presence of FITC-labelled peptide at 32 uM incubated for 4 hrs by DAPI staining based confocal microscopy; type: ADME, subcellular; conditions: hepg2, 4 h
Procedure, shortened: (§2)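 HepG2 cells incubated with FITC-labelled peptide at 32 µM. Fluorescence distribution imaged by confocal laser-scanning microscopy at intervals (1, 4 and 8 h).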

[15] = Drug distribution in human HepG2 cells assessed as fluorescence signal in presence of FITC-labelled peptide at 32 uM measured after 8 hrs by DAPI staining based confocal microscopy; type: ADME, cell-based; conditions: hepg2, 8 h; procedure, shortened: as §2
[16] = system: HepG2; test: Induction of ROS generation in human HepG2 cells assessed as increase in visual fluorescence intensity up to 32 uM measured at 2 hr by DCFH-DA staining-based fluorescence analysis; type: functional, cell-based; conditions: dose microM <=32, time 2.0 hrs
[17] = system: Escherichia coli; test: Bactericidal activity against Escherichia coli O157:H7 CICC 21530 assessed as bacterial killing at 1 times MIC measured within 5 mins by time kill assay; type: functional, organism-based; conditions: time min <5
[18] = system: HepG2; test: Induction of ROS generation in human HepG2 cells assessed as increase in fluorescence intensity up to 32 uM by DCFH-DA staining-based fluorescence analysis; type: functional, cell-based; conditions: dose microM <=32, time 8.0 hrs, TDE = time-dependent effect
[19] = system: Staphylococcus aureus; test: Bactericidal activity against Staphylococcus aureus ATCC 29213 assessed as bacterial killing at 1 times MIC measured within 5 mins by time kill assay; type: functional, organism-based; conditions: time min <5
Procedure, shortened: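 Log-phase S. aureus 29213 exposed to peptide at 1 × MIC in 10 mM PBS pH 7.4 at 37 °C for 0-90 min. Aliquots taken at fixed intervals, diluted and plated on nutrient agar, and colonies counted after 18 h at 37 °C. Average of three independent assays.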

| Substance | Activity [1] | Activity [2] | Activity [3] | Activity [4] | Activity [5] | Activity [6] | Activity [7] | Activity [8] | Activity [9] | Activity [10] | Activity [11] | Activity [12] | Activity [13] | Drug uptake [14] | Drug uptake [15] | Activity [16] | Activity [17] | Activity [18] | Activity [19] |
| --- | --- | --- | --- | --- | --- | --- | --- | --- | --- | --- | --- | --- | --- | --- | --- | --- | --- | --- | --- |
| H-WGEAFSAGVHRLANGGNG-NH2 | Active | Active | – | – | – | – | – | – | – | – | – | – | – | – | – | – | – | – | – |
| H-WLRAFRRLVRRLARGLRR-NH2 | – | – | Active | Active | Active | Active | Active | Active | Active | Active | Active | Active | Active | Active | Active | Active | Active | Tde | Active |
